Compounds with a hit are over-represented: about 4.1% of the library has one in this group of screens.
MrgX1 agonist: agonists of human MrgX1 receptor, primary screen, HEK293 cells, Fluo-4 calcium flux; Fluo-4 calcium fluorescence, agonist mode; active compounds read high; B-score at 10 µM; 310,000 compounds, 0.44% hits;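 active means calcium response B-score plate-corrected fluorescence ratio at least 3 library SD, with starting fluorescence B-score inside 5 SD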
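Test system: Stable human MrgX1 HEK293 cell line | Schedule: Overnight plating before 1 h dye loading | Read-out basis: Baseline-normalised fluorescence change ratio, B-scored | Detection: Kinetic calcium dye fluorescence, Fluo-4 NW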
RGS4 block: RGS4 inhibitors, primary screen, cell-based, HEK293 M3R inducible RGS4, calcium flux. Regulator of G-protein signaling 4 (Homo sapiens), P49798. Fluo-4 calcium flux; active compounds read high; triggered by carbachol at its EC20. B-score at 10 µM. 310,000 compounds, 0.45% hits;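 active means B-score, a plate-corrected calcium signal, over three deviations above library mean, with baseline fluorescence within five deviations of library mean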;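 further: RGS4 expression induced by doxycycline in cells with stable M3 receptor; B-score is computed from the integrated fluorescence ratio over baseline after carbachol; higher B-score means a larger calcium signal and so more RGS4 inhibition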
Target sequence (P49798 whole entry, looked up): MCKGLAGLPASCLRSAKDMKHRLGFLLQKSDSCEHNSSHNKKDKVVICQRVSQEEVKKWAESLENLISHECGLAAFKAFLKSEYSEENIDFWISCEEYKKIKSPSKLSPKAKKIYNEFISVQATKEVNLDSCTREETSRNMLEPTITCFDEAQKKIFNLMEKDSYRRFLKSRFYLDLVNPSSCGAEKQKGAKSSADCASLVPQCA
Kir21 inh: inhibitors of mouse Kir2.1 inward-rectifier potassium channel; Inward rectifier potassium channel 2 (Mus musculus), P35561; HEK293-Kir2.1, FluxOR thallium flux fluorescence; active compounds read low; B-score at 10 µM; 310,000 compounds, 0.85% hits; AID 1672, 2009;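 active means fluorescence ratio B-score at or below minus 3 SD of library scores, with starting-brightness B-score within 2 SD, cut at about -4.2 in these data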;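 further: channel flux triggered by added potassium and thallium sulfate stimulus; B-score of peak minus minimum fluorescence over baseline after thallium stimulus; more negative B-score means stronger Kir2.1 block with less thallium influx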
Target sequence (P35561 whole entry, looked up): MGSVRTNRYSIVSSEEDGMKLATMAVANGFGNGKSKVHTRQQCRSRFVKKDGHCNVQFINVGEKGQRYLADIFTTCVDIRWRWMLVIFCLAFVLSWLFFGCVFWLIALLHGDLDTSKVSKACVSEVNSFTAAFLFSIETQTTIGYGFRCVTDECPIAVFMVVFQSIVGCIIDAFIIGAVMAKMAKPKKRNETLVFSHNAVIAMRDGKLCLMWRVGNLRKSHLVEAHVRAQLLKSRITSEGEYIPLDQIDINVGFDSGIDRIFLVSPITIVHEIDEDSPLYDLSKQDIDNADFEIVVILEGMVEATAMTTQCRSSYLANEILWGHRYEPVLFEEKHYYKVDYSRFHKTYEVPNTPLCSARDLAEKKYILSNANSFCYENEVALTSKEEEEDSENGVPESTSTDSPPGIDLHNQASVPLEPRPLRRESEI
MrgX1 antagonist: antagonists of human MrgX1 receptor, primary screen, HEK293 cells, Fluo-4 calcium flux | Mas-related G-protein coupled receptor member X1 (Homo sapiens), Q96LB2 | BAM8-22 antagonism; active compounds read low | B-score at 10 µM | 310,000 compounds, 1.3% hits;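 active means calcium-response B-score plate-corrected more than 3 library SD below zero, starting fluorescence within 5 deviations, no agonist response on first addition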;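 further: peak minus trough fluorescence over baseline after final BAM8-22 challenge near maximal dose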
RGS4 pot: RGS4 potentiators or activators, primary screen, cell-based, HEK293 M3R inducible RGS4, calcium flux; AID 463111, 2010; carbachol calcium flux Fluo4; active compounds read low; 310,000 compounds, 0.92% hits; B-score at 10 µM;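 active means B-score of the integrated calcium signal more than 4 SD below the library mean, with starting fluorescence not abnormally high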;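 further: negative B-score means reduced calcium response which marks RGS4 activation or potentiation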
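System: HEK293 FlpIn-TREx cells, stable M3R, doxycycline-inducible RGS4. Timing: overnight RGS4 induction, 30 min dye load 37 °C, 20 min compound RT. Also added: carbachol, ECmax concentration. Measured by: Fluo4 fluorescence kinetic imaging of calcium. Evaluation: integrated calcium ratio converted to B score.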
MrgX1 PAM: positive allosteric modulators of MrgX1, primary screen, HEK293 cells, Fluo-4 calcium flux; Mas-related G-protein coupled receptor member X1 (Homo sapiens), Q96LB2; FDSS; active compounds read high; B-score at 10 µM; 310,000 compounds, 0.63% hits; AID 588675, 2011;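 active means plate-corrected calcium response at least 3 library SD above typical, normal starting fluorescence, not activating the receptor alone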;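 further: compound read alongside a low EC10 to EC30 dose of BAM8-22 agonist; peak minus trough fluorescence over baseline measured at the second addition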
MrgX1 allo conf: MrgX1 positive allosteric modulators, duplicate retest, confirmation, HEK293 cells, Fluo-4 calcium flux; shares compounds with MrgX1 PAM; Fluo-4 calcium fluorescence, FDSS; activation (ratio percentage), % at 10 µM; 1,200 compounds, 13% hits;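 active means ratio at least 3 SD above the weak peptide control, stable starting fluorescence, no direct agonism earlier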;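 further: compound followed by low BAM8-22 agonist challenge near EC20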
HEK293 Ca flux: nonspecific calcium signal in parental HEK293, confirmation, counter-screen for MrgX1 antagonist project, parental HEK293 cells, Fluo-4 calcium flux; shares compounds with MrgX1 antagonist; Fluo-4 calcium fluorescence, FDSS; fluorescence ratio F(max-min)/F0 at 10 µM; 4,000 compounds, 2% hits; AID 624111, 2012;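 active means duplicate-averaged calcium fluorescence ratio at least three times the standard deviation of buffer wells, a nonspecific response in parental cells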
HEK293 Ca counter: calcium response in parental HEK293 cells, primary screen, counter-screen for MrgX1 allosteric activator project, cell-based, Fluo-4 calcium flux, duplicate; 4,000 compounds, 0.4% hits; shares compounds with MrgX1 antagonist; Fluo-4 fluorescence ratio; active compounds read high; fluorescence ratio F(max-min)/F0 at 10 µM;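 active means calcium fluorescence ratio, averaged over duplicates, at least 3 SD of the buffer-well ratio, meaning a nonspecific response in receptor-free cells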;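 further: untransfected parental HEK293 lacking MrgX1 used as counterscreen for MrgX1 allosteric activators; fluorescence change taken during the second addition on a kinetic imager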
HEK293 Ca cntr2: calcium response in parental HEK293 cells, primary screen, counter-screen for MrgX1 agonist project, cell-based, Fluo-4 calcium flux, duplicate, agonist mode | fluorescence ratio F(max-min)/F0 at 10 µM | Fluo-4 calcium fluorescence (FDSS); active compounds read high | 4,000 compounds, 8.7% hits | AID 624115, 2012 | shares compounds with MrgX1 antagonist;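 active means calcium fluorescence ratio at least three times the spread of buffer wells, meaning a non-specific response in parental cells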
Numbers stand for hits; – = inactive; · = no result given.

SMILES	MrgX1 agonist	RGS4 block	Kir21 inh	MrgX1 antagonist	RGS4 pot	MrgX1 PAM	MrgX1 allo conf	HEK293 Ca flux	HEK293 Ca counter	HEK293 Ca cntr2
COC/C=C/C1=CC2=CC(=O)C(C)(OC(=O)c3cnc4ccccc4n3)C(=O)C2=CN1Cc1ccccc1 (centres undefined)	–	–	–	–	–	–	·	·	·	·
COc1ccc(C(=O)/C=C/c2ccc(OCc3ccccc3)cc2)cc1CSCC(=O)O	–	–	–	–	–	–	·	·	·	·
CC1(C)CC(=O)c2sc(NS(=O)(=O)c3ccc(Br)cc3)nc2C1	–	–	–	–	–	13	–	–	–	–
c1ccc2sc(N3CCCN(Cc4nc(-c5cnccn5)no4)CC3)nc2c1	–	–	–	–	–	–	·	·	·	·
CCCc1nnc(NC(=O)CCC(=O)NC2CCCc3ccccc32)s1 (centres undefined)	–	–	–	–	–	–	·	·	·	·
Cn1c(-c2sccc2OCc2ccc(Cl)cc2Cl)n[nH]c1=S	–	–	-5.5	–	–	9.9	–	–	–	–
COc1ccc(S(=O)(=O)N2CCCCC2)cc1NC(=O)c1ccco1	–	–	–	–	–	–	·	·	·	·
Cc1ncc(CO)c(/C=N/NC(=O)c2cc(Br)ccc2O)c1O	–	–	–	–	–	–	·	·	·	·
COc1ccc(C(=O)CC(=O)c2ccccc2)cc1	–	–	–	–	–	–	·	·	·	·
Cc1ccc(NCC(=O)Nc2ccc(Br)cc2)cc1F	–	–	–	–	–	8.1	–	–	–	–
COc1ccc(-c2nnc(NC(=O)c3ccc(S(=O)(=O)N4COCC4(C)C)cc3)o2)cc1	–	–	–	–	–	7	–	–	–	–
CC(C)(C)c1nnc(NC(=O)CCS(=O)(=O)c2ccccc2)s1	–	–	–	–	–	43	–	–	–	–
Fc1ccc(C2CC(c3ccccc3)Nc3ncnn32)cc1 (centres undefined)	–	–	–	–	–	–	·	·	·	·
CC(=O)Nc1nonc1NC(=O)c1ccc(C(C)(C)C)cc1	–	–	–	–	–	–	·	·	·	·
CN(C)CCN(Cc1ccccc1)S(=O)(=O)c1ccc(-c2ccc(=O)[nH]n2)s1	–	–	–	–	–	6.6	–	–	–	–
CCN(CC)S(=O)(=O)c1c(OC)cc(C)c(Cl)c1C	–	–	–	–	–	10	–	–	–	–
CCCNC(=O)CN1CCC(c2nc3ccccc3[nH]2)CC1	–	–	–	–	–	12	–	–	–	–
S=c1nc[nH]c2c1sc1nc(N3CCOCC3)c3c(c12)CCCC3	–	–	–	–	–	7.4	–	–	–	–
CCN1C=C(Cc2ccccc2C)C2=C(C1)C(c1ccccc1C)C(C#N)=C(N)O2 (centres undefined)	–	–	–	–	–	18	–	–	–	–
Cc1cc(C)n(-c2ccc(C(=O)NC3CCCCC3)cc2)n1	–	–	–	–	–	9.8	–	–	–	–
O=C(c1cc2cc(F)ccc2[nH]1)N1CCCC(Nc2ccc(F)cc2)C1 (centres undefined)	–	–	–	–	–	13	–	–	–	–
O=C(c1cccc(Oc2ccc([N+](=O)[O-])cc2)c1)N1CCOCC1	–	–	–	–	–	–	·	·	·	·
COc1cccc(N2CCN(CC(=O)Nc3nc(C)c(C(=O)N(C)C)s3)CC2)c1	–	–	–	–	–	–	·	·	·	·
C#CC[N+](C)(C)CCCCCCCCCC	–	–	–	–	–	–	·	·	·	·
COC(=O)Cc1cc(=O)n(-c2nc3ccccc3[nH]2)[nH]1	–	–	–	–	–	15	–	–	–	–
SMILES	MrgX1 agonist	RGS4 block	Kir21 inh	MrgX1 antagonist	RGS4 pot	MrgX1 PAM	MrgX1 allo conf	HEK293 Ca flux	HEK293 Ca counter	HEK293 Ca cntr2
COc1ccc(OCC(O)Cn2c(Nc3ccccc3)nc3c2c(=O)n(C)c(=O)n3C)cc1 (centres undefined)	–	–	–	–	–	–	·	·	·	·
CC1CCCC(C)N1C(=O)c1cc(-c2ccc3c(c2)OCO3)on1 (centres undefined)	–	–	–	–	–	11	–	–	–	–
COCCN(Cc1cc2c(C)cc(C)cc2nc1Cl)C(=O)c1ccccc1F	–	–	–	–	–	–	·	·	·	·
CCOC(=O)CC(=O)CSc1nc(C)cc(-c2cccnc2)c1C#N	–	–	–	–	–	–	·	·	·	·
O=C(CN(C(=O)CNC(=O)c1cccs1)c1ccccc1)NC1CCCCC1	–	–	–	–	–	37	–	–	–	–
C/C(=C\C(=O)C(F)(F)F)Nc1ccc(C)cc1	–	–	–	–	–	7.72	13.4%	–	–	–
CC12CCC(C)(c3nc4ccccc4nc31)C2(C)C	–	–	–	–	–	6.91	–	–	–	–
CC12COC3(C(=O)Nc4ccc5ccccc5c4)CC1CCC32C (centres undefined)	–	–	–	–	–	17	–	–	–	–
CNC(=O)CC1C(=O)N(c2ccc(Cl)cc2)C(=S)N1CCc1ccc(OC)c(OC)c1 (centres undefined)	–	–	–	–	–	10.3	–	–	–	–
OC(CN1CCN(C(c2ccccc2)c2ccccc2)CC1)c1ccccc1 (centres undefined)	–	–	–	–	–	–	·	·	·	·
CC(C)(C)c1csc(SCC(=O)Nc2ccc(Cl)cn2)n1	–	–	–	–	–	19.5	5.1%	–	–	–
CCCC(=O)N=C1SC2CS(=O)(=O)CC2N1c1ccc(CC)cc1 (centres undefined)	–	–	–	–	–	–	·	·	·	·
C/C(=N\NC(=O)c1cc2ccccc2cc1O)c1cc2ccccc2o1	–	–	–	–	–	22	–	–	–	–

Screening results: PubChem, Johns Hopkins Ion Channel Center
